Screening results (PubChem BioAssay)
Hsp70 activator – transcriptional activators of Hsp70; HeLa Hsp70 promoter luciferase reporter, luminescence; scaled: vehicle 0, proteasome-inhibitor control 100%; activation, % at 10 µM; 200,000 compounds, 0.04% hits;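 active = activation above the mean across all tested compounds plus 3 SD, cutoff set per campaign, cut at about 5.5% in these data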;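 also: 100% = MG132 at 30 µM as the positive control and 0% = DMSO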
CHOP inhibitor – blocks CHOP induction under ER stress; CHO-K1 CHOP-promoter luciferase, tunicamycin-induced, 15-18 h; inhibition, % at 10 µM; 220,000 compounds, 3.8% hits; AID 2732;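 active = compounds that reduced the stress-induced luciferase reporter signal by more than about 70% of percent inhibition, limit read from the data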;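 also: 0% = tunicamycin plus vehicle and 100% = wells without tunicamycin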
S1P3 antagonist – antagonists of human S1P3 receptor; Q99500; CHO S1P3 NFAT-BLA reporter, FRET fluorescence, antagonist mode; inhibition, % at 4.98 µM; 170,000 compounds, 0.27% hits;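 active = inhibition above the plate cutoff, the mean inhibition of test wells on that plate plus 3 SD, cut at about 28% in these data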;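 also: cells challenged with S1P at its EC80 of 0.8 µM; blue over green emission ratio from cleaved BLA substrate after 4 h stimulation; 0% = S1P-stimulated wells and 100% = unstimulated DMSO-only wells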
Target sequence (Q99500 whole entry, looked up): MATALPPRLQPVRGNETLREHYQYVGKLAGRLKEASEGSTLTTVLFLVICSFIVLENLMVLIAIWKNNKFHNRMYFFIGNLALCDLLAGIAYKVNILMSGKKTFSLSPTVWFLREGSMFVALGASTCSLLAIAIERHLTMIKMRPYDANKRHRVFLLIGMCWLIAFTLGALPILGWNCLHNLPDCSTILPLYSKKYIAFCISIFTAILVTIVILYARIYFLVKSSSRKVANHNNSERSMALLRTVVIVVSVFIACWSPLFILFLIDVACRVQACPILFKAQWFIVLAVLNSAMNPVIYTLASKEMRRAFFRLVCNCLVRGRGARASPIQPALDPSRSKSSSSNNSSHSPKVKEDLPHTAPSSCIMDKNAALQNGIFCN
Mdm2 ligase inh – blocks human Mdm2 ubiquitin ligase activity. Q00987. cell-based MDM2 ubiquitination luciferase reporter, 2 h; 0 = plate control, 100 = twice control, blank-subtracted. 210,000 compounds, 0.11% hits. signal enhancement, % at 5 µM;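 active = signal enhancement of 30% or more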;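 also: luminescence tracks abundance of the self-degrading MDM2-luciferase fusion protein; higher signal means inhibition of MDM2 E3 ligase activity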
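test system = mammalian cells stably expressing self-ubiquitinating, self-degrading MDM2 E3–luciferase fusion | quantity = 2000 cells/well | incubation = cell settling 4 h, compound treatment 2 h, both 37 °C | signal = luminescence with SteadyLite reagent, 15 min at room temperature | evaluation = % enhancement relative to plate controls after blank subtraction | benchmarks = plate controls and plate blanks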
* = called active by the depositor. In the library only some 4% were active in any assay of this set; here they are far more common.

Results for CC(C)CCNC(=O)c1sc2ccc(S(=O)(=O)N3CCCCC3)cc2c1N ?
Hsp70 activator: -0.4; CHOP inhibitor: 19.0; S1P3 antagonist: -4.8; Mdm2 ligase inh: -12.8

Results for CCN1C(=O)/C(=C\c2cccn2-c2ccc([N+](=O)[O-])cc2)N(CC)C1=S ?
Hsp70 activator: -0.5; CHOP inhibitor: 74.4*; S1P3 antagonist: 3.5

What do the screens show for `Nc1nc(Nc2ccccc2Br)nc(C(F)(F)F)n1`?
Hsp70 activator: -0.2; CHOP inhibitor: 15.9; S1P3 antagonist: -18.1; Mdm2 ligase inh: -8.4

Results for CCc1ccc2[nH]c(=O)c(CN(Cc3ccc4c(c3)OCO4)Cc3nnnn3C3CCCC3)cc2c1 ?
Hsp70 activator: 0.1; CHOP inhibitor: 82.0*; S1P3 antagonist: 3.5; Mdm2 ligase inh: -2.6

What do the screens show for `Cc1ccc(Cn2nnc3c(=O)[nH]c(C4CCCN(S(=O)(=O)c5ccccc5)C4)nc32)cc1` (stereo unspecified)?
Hsp70 activator: -0.3; CHOP inhibitor: 28.9; Mdm2 ligase inh: -11.3

What do the screens show for `CCOc1cc(/C=N/O)ccc1OCc1ccc([N+](=O)[O-])cc1`?
Hsp70 activator: -0.3; CHOP inhibitor: 4.9; S1P3 antagonist: -1.9; Mdm2 ligase inh: -5.2

What do the screens show for `Cc1ccc(Cn2ccc(NC(=O)c3cc4nc(-c5ccco5)cc(C(F)(F)F)n4n3)n2)cc1`?
Hsp70 activator: 0.0; CHOP inhibitor: 92.8*; Mdm2 ligase inh: -10.4

Results for COc1ccc(C(C)(C)C)cc1NC(=O)Nc1ccc2c(c1)OCO2 ?
Hsp70 activator: -0.1; CHOP inhibitor: 42.3; S1P3 antagonist: 59.4*; Mdm2 ligase inh: 4.1

What do the screens show for `Cc1ccc(Nc2cc(C)c3c(O)cccc3n2)cc1C`?
CHOP inhibitor: 48.9; S1P3 antagonist: -4.6; Mdm2 ligase inh: -6.3

What do the screens show for `CCN(CCO)C(=O)CC1C(=O)NCCN1Cc1c(F)cccc1Cl` (stereo unspecified)?
Hsp70 activator: 0.1; CHOP inhibitor: 12.2; S1P3 antagonist: 4.4; Mdm2 ligase inh: -2.2

Results for CC(C)CC(=O)CN1C(=O)C2(OCCO2)c2ccccc21 ?
Hsp70 activator: -0.4; CHOP inhibitor: 74.5*; S1P3 antagonist: -12.0; Mdm2 ligase inh: -21.7

Results for CSc1nc(-c2ccc(Cl)cc2)nn1S(=O)(=O)c1ccccc1 ?
Hsp70 activator: -0.2; CHOP inhibitor: 33.3; Mdm2 ligase inh: 1.9

Results for CCCCC(=O)NC(c1ccc([N+](=O)[O-])cc1)c1c(O)ccc2ccccc12 (stereo unspecified) ?
Hsp70 activator: -0.1; CHOP inhibitor: 78.0*; S1P3 antagonist: -15.5; Mdm2 ligase inh: -13.9

What do the screens show for `COc1ccc(OC)c(C2=NOC(C(=O)NCc3cccs3)C2)c1` (stereo unspecified)?
Hsp70 activator: -0.2; CHOP inhibitor: 27.9; S1P3 antagonist: -23.3; Mdm2 ligase inh: -8.9

What do the screens show for `O=c1[nH]c(C2CCCN(S(=O)(=O)c3ccc(F)cc3)C2)nc2c1nnn2Cc1ccccc1` (stereo unspecified)?
Hsp70 activator: 0.1; CHOP inhibitor: 90.2*; S1P3 antagonist: 2.2; Mdm2 ligase inh: 13.6

What do the screens show for `Cc1ccccc1C(=O)Nc1ccccc1N1CCCCC1`?
Hsp70 activator: -0.3; CHOP inhibitor: 87.9*; S1P3 antagonist: -8.0; Mdm2 ligase inh: -11.9

Results for Cc1ccc(-c2cc(-c3ccccc3[N+](=O)[O-])[nH]n2)c(O)c1 ?
Hsp70 activator: 0.3; CHOP inhibitor: 94.2*; Mdm2 ligase inh: -8.7

Results for CC(C)c1ccc(Nc2nc(Cl)nc(NCc3ccco3)n2)cc1 ?
CHOP inhibitor: 79.5*; S1P3 antagonist: -4.4

Results for CN1OC(c2ccccc2)=C(CO)C1c1ccccc1 (stereo unspecified) ?
Hsp70 activator: -0.3; CHOP inhibitor: 14.8; S1P3 antagonist: 0.9; Mdm2 ligase inh: 1.9

How did Cc1ccc(Cn2cnc3ccccc32)cc1C do in these assays?
Hsp70 activator: -0.4; CHOP inhibitor: 4.2; S1P3 antagonist: 10.5; Mdm2 ligase inh: 2.3

Results for CCn1c(CC(=O)Nc2ccc(C)c(Cl)c2)nnc1SCc1ccc(Cl)c(Cl)c1 ?
Hsp70 activator: -0.6; CHOP inhibitor: 8.6; Mdm2 ligase inh: -19.6

How did Cc1cc(C)n2ncc(S(=O)(=O)c3ccccc3)c2n1 do in these assays?
Hsp70 activator: 1.3; CHOP inhibitor: -11.8; S1P3 antagonist: -27.6; Mdm2 ligase inh: 0.8

Results for O=C(Nc1cnccn1)Nc1ccc(Cl)cc1Cl ?
Hsp70 activator: -0.2; CHOP inhibitor: 78.4*; S1P3 antagonist: -1.8; Mdm2 ligase inh: -8.8

Results for O=C(CCN1C(=O)/C(=C/C=C/c2ccccc2)SC1=S)Nc1ccccn1 ?
Hsp70 activator: 0.5; CHOP inhibitor: 84.6*; S1P3 antagonist: -19.2; Mdm2 ligase inh: 0.3

Results for CCOc1ccc(C(=O)NC(Cc2ccccc2)C(=O)OC)cc1 (stereo unspecified) ?
Hsp70 activator: 0.2; CHOP inhibitor: -32.1; Mdm2 ligase inh: -15.1

How did CCOC(=O)c1ccc(NC(=O)c2nc[nH]c2C(=O)N[C@@H](CC(C)C)C(=O)OCc2ccccc2)cc1 do in these assays?
CHOP inhibitor: -23.2; Mdm2 ligase inh: 8.1

How did COc1ccc(/C=C2/SC(=S)N(n3c(C)ccc3C)C2=O)cc1 do in these assays?
Hsp70 activator: 0.5; CHOP inhibitor: 90.3*; Mdm2 ligase inh: -11.8

Results for Cc1ccc(CN(C)C(=O)c2ccc3c(c2)NC(=O)CS3)o1 ?
CHOP inhibitor: 11.3; S1P3 antagonist: -7.8

What do the screens show for `COC(=O)C1=C(N)Oc2cc(C)n(CCCn3ccnc3)c(=O)c2C1c1ccc(Cl)cc1` (stereo unspecified)?
Hsp70 activator: 0.1; CHOP inhibitor: 76.9*; S1P3 antagonist: -35.5; Mdm2 ligase inh: -9.8

Results for COc1cccc(Nc2nnc(SCn3nnc4ccccc4c3=O)s2)c1 ?
Hsp70 activator: -0.5; CHOP inhibitor: 23.0; S1P3 antagonist: 6.0; Mdm2 ligase inh: -9.8

How did Cc1cc(C)c(NC(=O)c2ccc(CNS(=O)(=O)c3cc(C(F)(F)F)ccc3Cl)cc2)c(C)c1 do in these assays?
Hsp70 activator: 0.1; CHOP inhibitor: 49.7; S1P3 antagonist: -25.1; Mdm2 ligase inh: -19.1

How did CCOC(=O)c1[nH]c(CSc2nnc(-c3ccc(OC)cc3)o2)c(C(=O)OCC)c1C do in these assays?
Hsp70 activator: 0.1; CHOP inhibitor: 70.1*; Mdm2 ligase inh: -2.7

Results for CCOC(=O)c1sc2nc(NC(=O)C3CCCCC3)sc2c1C ?
Hsp70 activator: -0.4; CHOP inhibitor: 41.5; S1P3 antagonist: 43.7; Mdm2 ligase inh: 0.4

Results for Cn1c(=O)c(C(=O)CN2CCOCC2)c(N)n(Cc2ccccc2)c1=O ?
Hsp70 activator: -0.1; CHOP inhibitor: -21.6; S1P3 antagonist: 16.0; Mdm2 ligase inh: 3.0

Results for Cc1ccc(C(=O)OCC(=O)NCc2cccs2)cc1 ?
Hsp70 activator: -0.5; CHOP inhibitor: 22.4; S1P3 antagonist: 2.0; Mdm2 ligase inh: -0.9

How did Nn1cnnc1SCC(=O)Nc1ccc(C2CCCCC2)cc1 do in these assays?
Hsp70 activator: -0.1; CHOP inhibitor: 5.5; S1P3 antagonist: -13.4; Mdm2 ligase inh: -2.4
